According to ChEMBL document CHEMBL4825669, “Synthesis, Molecular Pharmacology, and Structure-Activity Relationships of 3-(Indanoyl)indoles as Selective Cannabinoid Type 2 Receptor Antagonists” (J Med Chem, 2021):

Columns and labels:
Cannabinoid receptor 1 [1] = target: T1, Cannabinoid receptor 1 (Homo sapiens, UniProt P21554); assay: Binding affinity to human CB1 receptor assessed as free binding energy; type: cell-based; details: CHO, filed as antagonist
Cannabinoid receptor 2 [2] = target: T2, Cannabinoid receptor 2 (Homo sapiens, UniProt P34972); assay: Displacement of [3H]-CP55940 from human CB2 receptor expressed in CHO cells at 1 uM incubated for 90 mins by liquid scintillation spectrophotometry relative to control; type: cell-based
Summary of the method: (§1)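 Membrane protein was 100 μg for CHO-hCB1 and 50 μg for CHO-hCB2. Incubation 90 min at room temperature. Nonspecific binding set with 10 μM WIN-55,212-2. Stopped by GF/B filtration with three ice-cold washes, then liquid scintillation counting.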

Cannabinoid receptor 2 [3] = target: T2, Cannabinoid receptor 2; assay: Binding affinity to human CB2 receptor assessed as free binding energy; type: cell-based; details: CHO, filed as antagonist
Cannabinoid receptor 1 [4] = target: T1, Cannabinoid receptor 1; assay: Displacement of [3H]-CP55940 from human CB1 receptor expressed in CHO cells at 1 uM incubated for 90 mins by liquid scintillation spectrophotometry relative to control; type: cell-based; summary of the method: as §1
Cannabinoid receptor 1 [5] = target: T1, Cannabinoid receptor 1; assay: Displacement of [3H]-CP55940 from human CB1 receptor expressed in CHO cells incubated for 90 mins by liquid scintillation spectrophotometry relative to control; type: cell-based; summary of the method: as §1
Cannabinoid receptor 2 [6] = target: T2, Cannabinoid receptor 2; assay: Antagonist activity at human CB2 receptor expressed in CHO cell membrane assessed as stimulation of [35S]GTPgammaS binding at 10 uM by liquid scintillation spectrophotometry; type: functional, cell membranes; parameters: scale not given: the % may be the effect or the level left
Summary of the method: (§2)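 CHO cell membranes expressing hCB2, 25 or 50 µg protein, incubated in triplicate with 0.1 nM [35S]GTPγS. Buffer: 20 mM HEPES, 100 mM NaCl, 10 mM MgCl2, 0.05% BSA, 20 units/L adenosine deaminase. Reaction 30 min at 30 °C, stopped by filtration on GF/B with ice-cold washes, counted by liquid scintillation. Nonspecific binding set with 10 μM unlabelled GTPγS.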

Cannabinoid receptor 2 [7] = target: T2, Cannabinoid receptor 2; assay: Displacement of [3H]-CP55940 from human CB2 receptor expressed in CHO cells incubated for 90 mins by liquid scintillation spectrophotometry relative to control; type: cell-based; summary of the method: as §1
CHO = assay: Selectivity index, ratio of Ki for human CB1 receptor expressed in CHO cells to Ki for human CB2 receptor expressed in CHO cells; type: cell-based
Cannabinoid receptor 2 [8] = target: T2, Cannabinoid receptor 2; assay: Antagonist activity at human CB2 receptor expressed in CHO cell membrane assessed as reduction in CP55940-induced [35S]GTPgammaS binding by liquid scintillation spectrophotometry; type: functional, cell membranes; summary of the method: as §2

T2 sequence (P34972 whole entry): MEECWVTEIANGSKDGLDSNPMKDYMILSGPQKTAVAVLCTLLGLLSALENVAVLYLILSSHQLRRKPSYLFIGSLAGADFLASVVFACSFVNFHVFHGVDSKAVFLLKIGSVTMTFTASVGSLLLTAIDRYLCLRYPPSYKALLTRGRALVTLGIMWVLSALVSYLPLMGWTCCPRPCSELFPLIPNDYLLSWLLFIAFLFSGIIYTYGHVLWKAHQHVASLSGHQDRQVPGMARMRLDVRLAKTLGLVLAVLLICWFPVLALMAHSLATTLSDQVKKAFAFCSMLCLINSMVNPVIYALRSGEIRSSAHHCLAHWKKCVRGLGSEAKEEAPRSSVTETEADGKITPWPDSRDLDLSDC
T1 sequence (P21554 whole entry): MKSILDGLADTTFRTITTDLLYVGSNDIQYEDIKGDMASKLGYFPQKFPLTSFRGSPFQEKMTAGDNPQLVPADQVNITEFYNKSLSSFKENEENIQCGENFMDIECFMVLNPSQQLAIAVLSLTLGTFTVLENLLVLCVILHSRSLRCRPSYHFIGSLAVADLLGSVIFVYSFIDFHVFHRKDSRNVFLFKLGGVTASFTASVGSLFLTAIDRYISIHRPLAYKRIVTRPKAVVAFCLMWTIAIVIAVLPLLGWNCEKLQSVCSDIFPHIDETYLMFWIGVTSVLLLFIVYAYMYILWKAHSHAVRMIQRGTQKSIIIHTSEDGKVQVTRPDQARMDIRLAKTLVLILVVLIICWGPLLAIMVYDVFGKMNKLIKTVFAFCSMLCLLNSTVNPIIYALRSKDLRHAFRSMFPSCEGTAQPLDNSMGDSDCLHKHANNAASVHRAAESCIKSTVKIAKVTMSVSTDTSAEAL

SMILES | Activity (Cannabinoid receptor 2 [2]; filed as antagonist) [%] | Activity (Cannabinoid receptor 1 [4]; filed as antagonist) [%] | Activity (Cannabinoid receptor 2 [6]; filed as antagonist) [%] | Activity (Cannabinoid receptor 1 [4]) [%] | further results
C#CCCCn1cc(C(=O)c2ccc3c(c2)CC(C)(C)C3)c2ccccc21 | 92.8 | 71 | 96 |  | deltaG (Cannabinoid receptor 1 [1]): -8.91 °C; deltaG (Cannabinoid receptor 2 [3]): -10.5; Ki (Cannabinoid receptor 1 [5]): 325 nM; Ki (Cannabinoid receptor 2 [7]): 24 nM
CCC#CCn1c(C)c(C(=O)c2ccc3c(c2)CC(C)(C)C3)c2ccccc21 |  |  |  | 16.4 | Activity (Cannabinoid receptor 2 [2]): 30.2%
C#CCCCn1c(C)c(C(=O)c2ccc3c(c2)CC(C)(C)C3)c2ccccc21 | 93.1 |  | 121 | 41.9 | deltaG (Cannabinoid receptor 1 [1]): -7.85 °C; deltaG (Cannabinoid receptor 2 [3]): -9.89; Ki (Cannabinoid receptor 1 [5]): 1900 nM; Ki (Cannabinoid receptor 2 [7]): 62.5 nM
CC/C=C/Cn1cc(C(=O)c2ccc3c(c2)CC(C)(C)C3)c2ccccc21 | 86.9 | 84.2 | 81 |  | 
CCCCCn1cc(C(=O)c2cccc3c2CC(C)(C)C3)c2ccccc21 | 94.1 | 85.7 | 134 |  | deltaG (Cannabinoid receptor 1 [1]): -12.1 kcal/mol; deltaG (Cannabinoid receptor 2 [3]): -12.2 kcal/mol; Selectivity Index (CHO): 1.1; Ki (Cannabinoid receptor 1 [5]): 1.46 nM; Ki (Cannabinoid receptor 2 [7]): 1.36 nM
CC/C=C\Cn1cc(C(=O)c2ccc3c(c2)CC(C)(C)C3)c2ccccc21 | 86.4 | 60.7 | 106 |  | 
CCCCn1cc(C(=O)c2ccc3c(c2)CC(C)(C)C3)c2ccccc21 | 92.9 | 82.7 | 102 |  | 
Cc1c(C(=O)c2ccc3c(c2)CC(C)(C)C3)c2ccccc2n1Cc1ccc(F)cc1 |  |  |  | 38.4 | Activity (Cannabinoid receptor 2 [2]): 48.8%
Cc1c(C(=O)c2ccc3c(c2)CC(C)(C)C3)c2ccccc2n1Cc1ccccc1 | 51.2 |  |  | 18.1 | 
CC1(C)Cc2ccc(C(=O)c3c[nH]c4ccccc34)cc2C1 |  |  |  | 9.4 | Activity (Cannabinoid receptor 2 [2]): 22.2%
CCCCCn1cc(C(=O)c2cccc3ccccc23)c2ccccc21 |  |  |  |  | Selectivity Index (CHO): 3.1; Ki (Cannabinoid receptor 1 [5]): 9 nM; Ki (Cannabinoid receptor 2 [7]): 2.94 nM
CCCCCn1c(C)c(C(=O)c2ccc3c(c2)CC(C)(C)C3)c2ccccc21 | 83.6 | 53.8 |  |  | 
CC1(C)Cc2ccc(C(=O)c3cn(Cc4ccccc4)c4ccccc34)cc2C1 | 84.6 | 69.2 | 87 |  | 
CCOC(=O)Cn1cc(C(=O)c2ccc3c(c2)CC(C)(C)C3)c2ccccc21 |  |  |  | 19.4 | Activity (Cannabinoid receptor 2 [2]): 18%
C=CCCCn1cc(C(=O)c2ccc3c(c2)CC(C)(C)C3)c2ccccc21 | 95.2 | 80 | 92 |  | deltaG (Cannabinoid receptor 1 [1]): -9.36 °C; deltaG (Cannabinoid receptor 2 [3]): -10.7; Ki (Cannabinoid receptor 1 [5]): 152 nM; Ki (Cannabinoid receptor 2 [7]): 15.6 nM
CCCCCCn1cc(C(=O)c2ccc3c(c2)CC(C)(C)C3)c2ccccc21 | 83.6 | 79.1 | 102 |  | 

SMILES | Activity (Cannabinoid receptor 2 [2]; filed as antagonist) [%] | Activity (Cannabinoid receptor 1 [4]; filed as antagonist) [%] | Activity (Cannabinoid receptor 2 [6]; filed as antagonist) [%] | Activity (Cannabinoid receptor 1 [4]) [%] | further results
C#CCn1c(C)c(C(=O)c2ccc3c(c2)CC(C)(C)C3)c2ccccc21 | 63 | 51.9 |  |  | 
C=CCCCn1c(C)c(C(=O)c2ccc3c(c2)CC(C)(C)C3)c2ccccc21 | 86.4 |  |  | 38.6 | 
CCCCn1c(C)c(C(=O)c2ccc3c(c2)CC(C)(C)C3)c2ccccc21 | 85.4 |  |  | 43.5 | 
CC1(C)Cc2ccc(C(=O)c3cn(Cc4ccc(F)cc4)c4ccccc34)cc2C1 | 92.3 | 88 | 90 |  | 
CC/C=C\Cn1c(C)c(C(=O)c2ccc3c(c2)CC(C)(C)C3)c2ccccc21 | 82.9 |  |  | 43 | 
CCCCCn1cc(C(=O)c2ccc3c(c2)CC(C)(C)C3)c2ccccc21 | 99.8 | 93.4 | 108 |  | deltaG (Cannabinoid receptor 1 [1]): -10.2 kcal/mol; IC50 (Cannabinoid receptor 2 [8]): 1800 nM; Kb (Cannabinoid receptor 2 [8]; filed as antagonist): 9.7 nM; deltaG (Cannabinoid receptor 2 [3]): -11.5 kcal/mol; Selectivity Index (CHO): 7.9; Ki (Cannabinoid receptor 1 [5]): 38.8 nM; Ki (Cannabinoid receptor 2 [7]): 4.9 nM
CC(C)Cn1cc(C(=O)c2ccc3c(c2)CC(C)(C)C3)c2ccccc21 | 83.1 | 422 |  |  | 
CCCn1c(C)c(C(=O)c2ccc3c(c2)CC(C)(C)C3)c2ccccc21 | 73.9 |  |  | 44.4 | 
CCC#CCn1cc(C(=O)c2ccc3c(c2)CC(C)(C)C3)c2ccccc21 | 65.9 | 55.6 |  |  | 
C=CCn1cc(C(=O)c2ccc3c(c2)CC(C)(C)C3)c2ccccc21 | 60.6 |  |  | 16 | 
CCCn1cc(C(=O)c2ccc3c(c2)CC(C)(C)C3)c2ccccc21 | 90.5 |  | 99 | 47.4 | deltaG (Cannabinoid receptor 1 [1]): -7.68 kcal/mol; deltaG (Cannabinoid receptor 2 [3]): -9.45 kcal/mol; Selectivity Index (CHO): 19.7; Ki (Cannabinoid receptor 1 [5]): 2560 nM; Ki (Cannabinoid receptor 2 [7]): 130 nM
CC/C=C/Cn1c(C)c(C(=O)c2ccc3c(c2)CC(C)(C)C3)c2ccccc21 | 73.7 |  |  | 35.1 | 
Cn1cc(C(=O)c2ccc3c(c2)CC(C)(C)C3)c2ccccc21 |  |  |  | 10.8 | Activity (Cannabinoid receptor 2 [2]): 23.9%
C#CCn1cc(C(=O)c2ccc3c(c2)CC(C)(C)C3)c2ccccc21 | 56 |  |  | 33.4 | 
CCCCCCn1c(C)c(C(=O)c2ccc3c(c2)CC(C)(C)C3)c2ccccc21 | 55 |  |  | 26.2 | 
COc1ccc(C(=O)c2c(C)n(CCN3CCOCC3)c3cc(I)ccc23)cc1 |  |  |  |  | Activity (Cannabinoid receptor 2 [6]): 67%
